Data published in ChEMBL document CHEMBL4257478, “Design, synthesis and evaluation of (R)-3-(7-(methyl(7H-pyrrolo[2,3-d]pyrimidin-4-yl)amino)-5-azaspiro[2.4]heptan-5-yl)-3-oxopropanenitrile as a JAK1-selective inhibitor” (Medchemcomm, 2018).
One block for each compound: values may come before it. Calls of active or inactive are those of the source. The calls are words filed in the database; no cut-off is given here.

Legend:
Mus musculus [1] = test: Antiarthritic activity in collagen-induced DBA1/J mouse arthritis model assessed as decrease in serum IL-6 levels at 100 mg/kg, po qd measured on day 19 by ELISA; type: functional, organism-based
Method in brief: (§1)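 Male DBA1/J mice, 6 weeks old, immunized s.c. at the tail base with type II collagen (2 mg/mL) in complete Freund's adjuvant (1:1, 0.1 mL), then boosted at day 21 with collagen in incomplete Freund's adjuvant. Clinical scores taken twice weekly for 18 days; serum IL-6 and TNF-α measured after autopsy; right hind ankle assessed by histopathology and by micro-CT for bone surface/volume.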

Rattus norvegicus [2] = test: Antiarthritic activity in adjuvant-induced SPF LEW/SsNSlc rat arthritis model assessed as decrease in clinical arthritis score at 20 mg/kg, po qd measured on day 14; type: functional, organism-based
Method in brief: (§2)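 Lewis rats were 10 weeks old after 2 weeks acclimation. Immunized s.c. at the tail base with 0.1 mL complete Freund's adjuvant containing 10 mg/mL heat-killed mycobacterium. From day 12 post-immunization (day 1), n=10 per group, oral dosing once daily for 14 days, vehicle corn oil. Clinical score and hind paw measured twice weekly.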

Mus musculus [3] = test: Antiarthritic activity in collagen-induced DBA1/J mouse arthritis model assessed as decrease in ratio of bone surface to bone volume of right hind ankle joint at 100 mg/kg, po qd measured on day 19 by micro-CT analysis; type: functional, organism-based; method in brief: as §1
Mus musculus [4] = test: Antiarthritic activity in collagen-induced DBA1/J mouse arthritis model assessed as decrease in articular surface cartilage thickness in right hind ankle joints at 100 mg/kg, po qd measured on day 19 by hematoxylin-eosin staining-based assay; type: functional, organism-based; method in brief: as §1
Mus musculus [5] = test: Antiarthritic activity in collagen-induced DBA1/J mouse arthritis model assessed as decrease in right hind ankle joint thickness at 100 mg/kg, po qd measured on day 19 by hematoxylin-eosin staining-based assay; type: functional, organism-based; method in brief: as §1
Mus musculus [6] = test: Antiarthritic activity in collagen-induced DBA1/J mouse arthritis model assessed as decrease in paw volume at 100 mg/kg, po qd measured on day 1 and 15 by plethysmometer
Rattus norvegicus [7] = test: Antiarthritic activity in adjuvant-induced SPF LEW/SsNSlc rat arthritis model assessed as paw thickness at 20 mg/kg, po qd measured on day 14; type: functional; method in brief: as §2
Mus musculus [8] = test: Antiarthritic activity in collagen-induced DBA1/J mouse arthritis model assessed as decrease in infiltration of inflammatory cells in right hind ankle joints at 100 mg/kg, po qd measured on day 19 by hematoxylin-eosin staining-based assay; type: functional, organism-based; method in brief: as §1
Mus musculus [9] = test: Antiarthritic activity in collagen-induced DBA1/J mouse arthritis model assessed as decrease in serum TNF-alpha levels at 100 mg/kg, po qd measured on day 19 by ELISA; type: functional, organism-based; method in brief: as §1
Mus musculus [10] = test: Antiarthritic activity in collagen-induced DBA1/J mouse arthritis model assessed as decrease in clinical arthritis score at 100 mg/kg, po qd measured twice weekly for 18 days; type: functional, organism-based; method in brief: as §1
[11] = molecular target: T1, Tyrosine-protein kinase JAK1 (Homo sapiens, UniProt P23458); test: Inhibition of human JAK1 at 1 uM using GEEPLYWSFPAKKK as substrate after 40 mins in presence of [gamma-33P-ATP] by scintillation counting method relative to control
[12] = molecular target: Tyrosine-protein kinase JAK2 (Homo sapiens, UniProt O60674); test: Inhibition of human JAK2 at 1 uM using KTFCGTPEYLAPEVRREPRILSEEEQEMFRDFDYIADWC as substrate after 40 mins in presence of [gamma-33P-ATP] by scintillation counting method relative to control
Mus musculus [13] = test: Antiarthritic activity in collagen-induced DBA1/J mouse arthritis model assessed as decrease in right hind ankle joint thickness administered as po qd measured on day 19 by hematoxylin-eosin staining-based assay; type: functional, organism-based; method in brief: as §1
Homo sapiens = species: Homo sapiens; test: Selectivity index, ratio of IC50 for human JAK2 to IC50 for human JAK1
Method in brief: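 Kinase activity assays run as a commercial service at Km ATP; IC50 values fitted from concentration-response data; ratio of JAK2 to JAK1 IC50.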

Mus musculus [14] = test: Antiarthritic activity in collagen-induced DBA1/J mouse arthritis model assessed as decrease in serum IL-6 levels administered as po qd measured on day 19 by ELISA; type: functional, organism-based; method in brief: as §1
Mus musculus [15] = test: Antiarthritic activity in collagen-induced DBA1/J mouse arthritis model assessed as decrease in articular surface cartilage thickness in right hind ankle joints administered as po qd measured on day 19 by hematoxylin-eosin staining-based assay; type: functional, organism-based; method in brief: as §1
Mus musculus [16] = test: Antiarthritic activity in collagen-induced DBA1/J mouse arthritis model assessed as decrease in ratio of bone surface to bone volume of right hind ankle joint administered as po qd measured on day 19 by micro-CT analysis; type: functional, organism-based; method in brief: as §1
Mus musculus [17] = test: Antiarthritic activity in collagen-induced DBA1/J mouse arthritis model assessed as decrease in clinical arthritis score administered as po qd measured twice weekly for 18 days; type: functional, organism-based; method in brief: as §1
Rattus norvegicus [18] = test: Antiarthritic activity in adjuvant-induced SPF LEW/SsNSlc rat arthritis model assessed as decrease in clinical arthritis score at 5 to 20 mg/kg, po qd measured on day 14; type: functional, organism-based; method in brief: as §2
[19] = molecular target: T2, Tyrosine-protein kinase JAK3 (Homo sapiens) (UniProt P52333); details: 10 uM
T2 sequence (whole entry): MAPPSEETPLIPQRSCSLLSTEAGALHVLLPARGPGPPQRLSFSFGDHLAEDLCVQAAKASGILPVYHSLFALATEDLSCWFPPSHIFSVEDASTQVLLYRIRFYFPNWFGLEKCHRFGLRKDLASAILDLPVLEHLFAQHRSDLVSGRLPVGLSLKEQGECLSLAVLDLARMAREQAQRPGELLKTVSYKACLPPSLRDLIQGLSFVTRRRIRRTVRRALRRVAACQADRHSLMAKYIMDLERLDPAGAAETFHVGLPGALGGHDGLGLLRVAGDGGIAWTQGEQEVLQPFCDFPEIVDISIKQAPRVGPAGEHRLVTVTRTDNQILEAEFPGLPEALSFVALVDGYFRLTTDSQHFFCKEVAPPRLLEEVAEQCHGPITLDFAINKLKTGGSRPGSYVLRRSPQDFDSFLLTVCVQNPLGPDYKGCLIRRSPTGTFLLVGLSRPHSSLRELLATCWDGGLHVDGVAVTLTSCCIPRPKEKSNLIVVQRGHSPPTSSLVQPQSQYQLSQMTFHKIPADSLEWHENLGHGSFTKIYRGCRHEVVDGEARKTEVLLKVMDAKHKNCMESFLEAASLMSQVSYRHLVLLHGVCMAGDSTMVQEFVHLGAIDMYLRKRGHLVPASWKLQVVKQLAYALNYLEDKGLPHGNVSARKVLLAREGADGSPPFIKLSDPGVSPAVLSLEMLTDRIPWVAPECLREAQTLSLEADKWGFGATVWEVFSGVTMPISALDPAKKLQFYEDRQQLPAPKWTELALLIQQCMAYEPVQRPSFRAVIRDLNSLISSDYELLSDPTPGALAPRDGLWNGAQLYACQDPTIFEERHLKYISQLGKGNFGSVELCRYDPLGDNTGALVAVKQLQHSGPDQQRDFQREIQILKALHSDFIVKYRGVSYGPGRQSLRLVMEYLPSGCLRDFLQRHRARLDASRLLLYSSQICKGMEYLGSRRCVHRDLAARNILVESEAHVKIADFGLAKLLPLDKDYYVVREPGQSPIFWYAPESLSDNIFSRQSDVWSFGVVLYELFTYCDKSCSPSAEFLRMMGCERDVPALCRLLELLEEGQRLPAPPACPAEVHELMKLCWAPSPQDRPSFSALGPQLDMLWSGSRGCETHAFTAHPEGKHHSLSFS

Mus musculus [20] = test: Antiarthritic activity in collagen-induced DBA1/J mouse arthritis model assessed as decrease in infiltration of inflammatory cells in right hind ankle joints administered as po qd measured on day 19 by hematoxylin-eosin staining-based assay; type: functional, organism-based; method in brief: as §1
[21] = molecular target: Non-receptor tyrosine-protein kinase TYK2 (Homo sapiens) (UniProt P29597); details: 10 uM
Mus musculus [22] = test: Antiarthritic activity in collagen-induced DBA1/J mouse arthritis model assessed as decrease in paw volume administered as po qd measured on day 1 and 15 by plethysmometer
[23] = molecular target: T1, Tyrosine-protein kinase JAK1; details: 10 uM

T1 sequence (P23458 whole entry): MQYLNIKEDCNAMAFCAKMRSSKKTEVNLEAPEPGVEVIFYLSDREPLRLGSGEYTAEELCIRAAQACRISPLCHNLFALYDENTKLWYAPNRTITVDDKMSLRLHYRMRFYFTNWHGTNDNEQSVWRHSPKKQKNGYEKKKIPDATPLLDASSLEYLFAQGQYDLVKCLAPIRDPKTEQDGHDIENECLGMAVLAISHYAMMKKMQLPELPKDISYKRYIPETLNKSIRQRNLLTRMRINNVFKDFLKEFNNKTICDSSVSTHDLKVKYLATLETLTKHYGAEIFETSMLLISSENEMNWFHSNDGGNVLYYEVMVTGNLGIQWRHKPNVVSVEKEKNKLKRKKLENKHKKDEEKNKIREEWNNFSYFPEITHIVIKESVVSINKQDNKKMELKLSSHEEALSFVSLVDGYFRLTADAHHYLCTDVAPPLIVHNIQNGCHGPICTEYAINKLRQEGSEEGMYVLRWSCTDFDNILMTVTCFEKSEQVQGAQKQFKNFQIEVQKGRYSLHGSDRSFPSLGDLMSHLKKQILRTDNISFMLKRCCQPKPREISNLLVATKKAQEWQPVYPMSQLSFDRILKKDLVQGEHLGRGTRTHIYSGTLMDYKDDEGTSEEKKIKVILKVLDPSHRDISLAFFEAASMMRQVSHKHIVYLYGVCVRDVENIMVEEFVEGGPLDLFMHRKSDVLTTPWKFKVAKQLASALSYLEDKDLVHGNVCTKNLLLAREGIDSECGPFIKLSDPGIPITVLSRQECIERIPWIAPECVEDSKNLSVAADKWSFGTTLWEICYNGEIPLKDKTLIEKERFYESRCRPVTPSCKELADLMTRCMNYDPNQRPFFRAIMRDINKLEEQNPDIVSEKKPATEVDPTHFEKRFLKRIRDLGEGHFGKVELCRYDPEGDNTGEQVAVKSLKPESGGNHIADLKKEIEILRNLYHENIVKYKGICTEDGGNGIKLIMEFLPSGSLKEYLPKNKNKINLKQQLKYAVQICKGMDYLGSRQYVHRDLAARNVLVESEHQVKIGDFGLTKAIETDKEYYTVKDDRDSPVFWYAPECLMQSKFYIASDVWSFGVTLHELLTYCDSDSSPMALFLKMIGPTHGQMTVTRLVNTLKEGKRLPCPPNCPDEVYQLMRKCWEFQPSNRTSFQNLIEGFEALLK
Chain of Non-receptor tyrosine-protein kinase TYK2 (Homo sapiens) (P29597 whole entry): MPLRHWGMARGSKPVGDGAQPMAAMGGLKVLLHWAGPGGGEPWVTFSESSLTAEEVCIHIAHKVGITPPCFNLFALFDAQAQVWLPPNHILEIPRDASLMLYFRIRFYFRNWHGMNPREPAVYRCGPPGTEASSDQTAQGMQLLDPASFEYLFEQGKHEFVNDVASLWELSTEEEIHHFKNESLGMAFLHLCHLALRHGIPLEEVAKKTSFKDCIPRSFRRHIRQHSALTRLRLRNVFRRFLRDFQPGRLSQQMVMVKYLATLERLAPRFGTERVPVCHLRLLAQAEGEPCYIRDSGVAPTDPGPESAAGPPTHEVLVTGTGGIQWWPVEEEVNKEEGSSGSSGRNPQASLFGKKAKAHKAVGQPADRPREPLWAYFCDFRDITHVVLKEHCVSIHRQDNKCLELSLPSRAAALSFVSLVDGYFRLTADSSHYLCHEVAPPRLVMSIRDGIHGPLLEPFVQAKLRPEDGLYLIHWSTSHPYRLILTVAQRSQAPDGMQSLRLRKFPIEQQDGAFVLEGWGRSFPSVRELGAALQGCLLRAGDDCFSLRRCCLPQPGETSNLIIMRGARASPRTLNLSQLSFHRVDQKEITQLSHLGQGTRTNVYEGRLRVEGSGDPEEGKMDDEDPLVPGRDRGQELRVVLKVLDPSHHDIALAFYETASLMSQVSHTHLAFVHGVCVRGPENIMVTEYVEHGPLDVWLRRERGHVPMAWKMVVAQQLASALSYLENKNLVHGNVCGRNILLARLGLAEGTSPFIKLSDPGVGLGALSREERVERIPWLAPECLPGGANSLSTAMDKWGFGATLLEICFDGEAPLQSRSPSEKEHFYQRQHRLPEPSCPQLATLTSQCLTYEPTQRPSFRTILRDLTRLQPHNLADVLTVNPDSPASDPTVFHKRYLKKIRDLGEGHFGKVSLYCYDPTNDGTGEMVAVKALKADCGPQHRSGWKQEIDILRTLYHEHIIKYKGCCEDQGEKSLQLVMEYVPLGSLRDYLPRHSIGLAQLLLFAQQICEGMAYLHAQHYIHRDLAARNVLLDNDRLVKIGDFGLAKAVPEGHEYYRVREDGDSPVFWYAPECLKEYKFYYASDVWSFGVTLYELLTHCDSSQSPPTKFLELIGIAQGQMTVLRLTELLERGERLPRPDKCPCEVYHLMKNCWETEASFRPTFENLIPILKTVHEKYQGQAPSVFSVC
Chain of Tyrosine-protein kinase JAK2 (O60674 whole entry): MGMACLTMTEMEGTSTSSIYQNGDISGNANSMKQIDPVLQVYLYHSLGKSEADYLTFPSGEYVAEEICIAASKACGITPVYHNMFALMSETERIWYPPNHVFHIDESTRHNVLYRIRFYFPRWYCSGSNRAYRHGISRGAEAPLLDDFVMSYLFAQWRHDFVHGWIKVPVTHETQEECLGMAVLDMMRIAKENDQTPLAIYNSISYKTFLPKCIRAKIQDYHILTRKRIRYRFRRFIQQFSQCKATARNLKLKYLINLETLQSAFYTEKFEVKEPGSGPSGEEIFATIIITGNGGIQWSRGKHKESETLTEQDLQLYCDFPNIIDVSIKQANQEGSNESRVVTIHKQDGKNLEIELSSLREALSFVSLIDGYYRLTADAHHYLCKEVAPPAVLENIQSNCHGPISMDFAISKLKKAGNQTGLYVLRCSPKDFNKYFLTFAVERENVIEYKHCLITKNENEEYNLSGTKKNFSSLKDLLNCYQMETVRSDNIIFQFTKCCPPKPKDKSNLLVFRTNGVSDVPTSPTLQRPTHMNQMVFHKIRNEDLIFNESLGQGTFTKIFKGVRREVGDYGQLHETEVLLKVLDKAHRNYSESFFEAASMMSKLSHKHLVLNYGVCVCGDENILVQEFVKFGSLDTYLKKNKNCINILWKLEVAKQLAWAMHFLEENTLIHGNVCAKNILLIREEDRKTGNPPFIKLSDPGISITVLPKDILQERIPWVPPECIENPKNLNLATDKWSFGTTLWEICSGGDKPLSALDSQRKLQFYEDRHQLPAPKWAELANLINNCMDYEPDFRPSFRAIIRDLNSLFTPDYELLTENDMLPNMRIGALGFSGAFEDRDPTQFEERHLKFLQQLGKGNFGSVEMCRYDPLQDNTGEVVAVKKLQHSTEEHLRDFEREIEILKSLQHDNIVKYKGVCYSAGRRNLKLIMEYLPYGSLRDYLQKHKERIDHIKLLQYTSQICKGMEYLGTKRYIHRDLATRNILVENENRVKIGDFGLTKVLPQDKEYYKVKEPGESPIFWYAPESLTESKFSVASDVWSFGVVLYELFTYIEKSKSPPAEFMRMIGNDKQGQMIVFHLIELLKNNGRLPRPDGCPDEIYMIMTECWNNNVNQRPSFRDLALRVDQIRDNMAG

SMILES: O=C(Nc1nc2cccc(-c3ccc(CN4CCS(=O)(=O)CC4)cc3)n2n1)C1CC1 [FILGOTINIB]
Activity (Mus musculus [1]): Active | Activity (Rattus norvegicus [2]): Active | Activity (Mus musculus [3]): Active | Activity (Mus musculus [4]): Active | Activity (Mus musculus [5]): Active | Activity (Mus musculus [6]): Active | Activity (Rattus norvegicus [7]): 10.32 mm | Activity (Mus musculus [8]): Active | Activity (Mus musculus [9]): Active | Activity (Mus musculus [10]): Active

inhibition [11]: 6% | inhibition at 1 µM [12]: 10%
SMILES: N#CCC(=O)NC1CN(c2ncnc3[nH]ccc23)CC12CC2 (centres undefined)

Ratio IC50 (Homo sapiens): 48 | inhibition [19]: 90% | inhibition [21]: 90% | inhibition [23]: 90%
SMILES: CN(c1ncnc2[nH]ccc12)[C@H]1CN(C(=O)CC#N)CC12CC2
Activity (Mus musculus [13]): Dose-dependent effect | Activity (Mus musculus [14]): Dose-dependent effect | Activity (Mus musculus [15]): Dose-dependent effect | Activity (Mus musculus [16]): Dose-dependent effect | Activity (Mus musculus [17]): Dose-dependent effect | Activity (Rattus norvegicus [18]): Active | Activity (Mus musculus [20]): Dose-dependent effect | Activity (Mus musculus [22]): Dose-dependent effect
